From ChEMBL document CHEMBL1159071, “Discovery of 4-(5-methyloxazolo[4,5-b]pyridin-2-yl)-1,4-diazabicyclo[3.2.2]nonane (CP-810,123), a novel alpha 7 nicotinic acetylcholine receptor agonist for the treatment of cognitive disorders in schizophrenia: synthesis, SAR development, and in vivo efficacy in cognition models” (J Med Chem, 2010)
pEC50, pKi: −log10 of the molar value. Calls of active or inactive are those of the source. No cut-off for these calls is given here.

Columns and labels:
[1] = Oral bioavailability in rat; format: ADME, organism-based; details: in vivo
[2] = Permeability from apical to basolateral side in dog MDCK cells at 2 uM; format: ADME, cell-based, Canis lupus familiaris; details: read-out: permeability
Summary of the method: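 MS quantification of apical-to-basolateral transfer of compound at 2 μM across contiguous MDCK cell monolayers.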

[3] = Lipophilicity, log D at pH 7.4; format: physicochemical; details: buffer
[4] = biological target: T1, Muscarinic acetylcholine receptor M1 (Homo sapiens, UniProt P11229); assay: Inhibition of muscarinic M1 receptor
T1 sequence (P11229 whole entry): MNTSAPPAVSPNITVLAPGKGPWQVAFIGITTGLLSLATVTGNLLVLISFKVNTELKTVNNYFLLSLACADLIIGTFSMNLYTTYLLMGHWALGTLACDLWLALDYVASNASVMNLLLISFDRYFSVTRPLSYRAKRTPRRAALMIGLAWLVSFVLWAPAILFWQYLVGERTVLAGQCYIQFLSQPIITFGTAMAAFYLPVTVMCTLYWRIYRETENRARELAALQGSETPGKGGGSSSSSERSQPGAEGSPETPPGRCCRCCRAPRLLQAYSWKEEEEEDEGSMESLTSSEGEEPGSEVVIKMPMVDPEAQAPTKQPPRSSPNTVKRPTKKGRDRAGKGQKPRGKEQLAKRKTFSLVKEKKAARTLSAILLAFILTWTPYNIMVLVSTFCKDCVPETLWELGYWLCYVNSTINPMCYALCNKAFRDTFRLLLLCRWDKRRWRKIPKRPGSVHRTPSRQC

[5] = Agonist activity at human alpha7 nAChR/mouse 5HT3 chimeric receptor expressed in SH-EP1 cells assessed as increase in intracellular calcium level; format: functional, cell-based
Summary of the method: (§1)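 α7-5HT3 chimera stably in SH-EP1 cells grown to confluence; loaded with Calcium Green 1 AM (2 μM final) 60 min at 37 °C. Compound added directly; calcium rise read by FLIPR (excitation 488 nm, emission >525 nm).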

[6] = biological target: Muscarinic acetylcholine receptor M3 (Homo sapiens, UniProt P20309); assay: Inhibition of muscarinic M3 receptor
Chain of Muscarinic acetylcholine receptor M3 (P20309 whole entry): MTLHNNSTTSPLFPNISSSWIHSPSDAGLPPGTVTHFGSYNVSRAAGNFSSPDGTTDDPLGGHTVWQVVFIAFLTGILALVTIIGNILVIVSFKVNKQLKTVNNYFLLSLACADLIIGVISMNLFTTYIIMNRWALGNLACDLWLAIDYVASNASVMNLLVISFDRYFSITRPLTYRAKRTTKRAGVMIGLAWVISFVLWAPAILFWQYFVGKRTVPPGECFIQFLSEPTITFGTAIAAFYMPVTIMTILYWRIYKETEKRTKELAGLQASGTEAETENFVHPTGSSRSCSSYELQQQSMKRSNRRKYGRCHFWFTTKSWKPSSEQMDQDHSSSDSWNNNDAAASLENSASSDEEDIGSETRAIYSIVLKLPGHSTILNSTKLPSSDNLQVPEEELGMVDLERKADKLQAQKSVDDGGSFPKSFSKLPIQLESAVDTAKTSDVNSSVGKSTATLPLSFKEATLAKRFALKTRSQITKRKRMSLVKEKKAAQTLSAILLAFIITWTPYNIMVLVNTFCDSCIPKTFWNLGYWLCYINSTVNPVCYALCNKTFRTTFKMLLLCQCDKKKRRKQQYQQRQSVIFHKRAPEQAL

[7] = system: Rattus norvegicus; assay: Cognitive enhancement in Sprague-Dawley rat assessed as reversal of amphetamine-induced auditory sensory gating deficit at 0.1 mg/kg, sc; format: functional, organism-based; set-up: dose 0.1 mg/kg
Summary of the method: (§2)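 Male Sprague-Dawley rats (250-300 g) under chloral hydrate (400 mg/kg ip), femoral vein cannulated. CA3 hippocampal field potential recorded; auditory-evoked responses averaged over 50 stimulus pairs at 10 s interstimulus interval. Gating disrupted by d-amphetamine 1 mg/kg iv; compound sc. Read-out is reversal of the amphetamine deficit; PBS vehicle; two-tailed paired t-test.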

[8] = system: Rattus norvegicus; assay: Cognitive enhancement in Sprague-Dawley rat assessed as augmentation of amphetamine-induced hippocampal theta oscillation at 1 mg/kg, sc; format: functional, organism-based; set-up: dose 1 mg/kg; details: Hippocampus
[9] = system: Rattus norvegicus; assay: Cognitive enhancement in Sprague-Dawley rat assessed as reversal of amphetamine-induced auditory sensory gating deficit at 0.03 mg/kg, sc; format: functional, organism-based; set-up: dose 0.03 mg/kg; summary of the method: as §2
[10] = system: Rattus norvegicus; assay: Cognitive enhancement in Sprague-Dawley rat assessed as improvement of scopolamine-impaired performance at 1 mg/kg, sc administered 30 mins before scopolamine challenge by novel object recognition assay; format: functional, organism-based; set-up: dose 1 mg/kg
Summary of the method: (§3)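 Rats habituated to the arena 3 min on day 1. Next day, 10-15 per group dosed sc with vehicle or compound, then 30 min later vehicle or (-)-scopolamine 0.2 mg/kg sc. After 30 min more, two identical objects shown 3 min; 2.5 h later one novel and one familiar object for 3 min. Exploration time per object, mean ± SEM.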

[11] = Agonist activity at human alpha7 nAChR/mouse 5HT3 chimeric receptor expressed in SH-EP1 cells assessed as increase in intracellular calcium level relative to 100 uM nicotine; format: functional; summary of the method: as §1
[12] = biological target: T2, Muscarinic acetylcholine receptor M5 (Homo sapiens, UniProt P08912); assay: Inhibition of muscarinic M5 receptor
T2 sequence (P08912 whole entry): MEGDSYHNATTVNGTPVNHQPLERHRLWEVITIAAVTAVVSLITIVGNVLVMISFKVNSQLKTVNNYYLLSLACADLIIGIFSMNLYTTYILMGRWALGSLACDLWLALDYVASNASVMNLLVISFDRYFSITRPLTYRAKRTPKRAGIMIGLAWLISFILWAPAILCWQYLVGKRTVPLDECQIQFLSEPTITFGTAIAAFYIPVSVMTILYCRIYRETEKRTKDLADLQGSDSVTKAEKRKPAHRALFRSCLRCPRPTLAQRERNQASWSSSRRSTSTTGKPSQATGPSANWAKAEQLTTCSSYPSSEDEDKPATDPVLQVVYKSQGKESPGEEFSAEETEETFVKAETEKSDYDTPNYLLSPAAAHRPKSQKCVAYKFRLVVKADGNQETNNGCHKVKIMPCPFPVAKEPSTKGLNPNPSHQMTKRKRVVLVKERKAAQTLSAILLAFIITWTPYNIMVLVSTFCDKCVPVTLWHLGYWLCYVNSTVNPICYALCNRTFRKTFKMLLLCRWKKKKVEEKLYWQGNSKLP

[13] = system: Plasma; assay: Fraction unbound in rat plasma; format: ADME, cell-free
[14] = biological target: Neuronal acetylcholine receptor subunit alpha-7 (Rattus norvegicus) (UniProt Q05941); assay: Ex vivo receptor binding at alpha7 nicotinic acetylcholine receptor in rat hippocampal brain after 30 mins by [125I]alpha-bungarotoxin binding assay; format: tissue-based; details: Hippocampus
Chain of Neuronal acetylcholine receptor subunit alpha-7 (Rattus norvegicus) (Q05941 whole entry): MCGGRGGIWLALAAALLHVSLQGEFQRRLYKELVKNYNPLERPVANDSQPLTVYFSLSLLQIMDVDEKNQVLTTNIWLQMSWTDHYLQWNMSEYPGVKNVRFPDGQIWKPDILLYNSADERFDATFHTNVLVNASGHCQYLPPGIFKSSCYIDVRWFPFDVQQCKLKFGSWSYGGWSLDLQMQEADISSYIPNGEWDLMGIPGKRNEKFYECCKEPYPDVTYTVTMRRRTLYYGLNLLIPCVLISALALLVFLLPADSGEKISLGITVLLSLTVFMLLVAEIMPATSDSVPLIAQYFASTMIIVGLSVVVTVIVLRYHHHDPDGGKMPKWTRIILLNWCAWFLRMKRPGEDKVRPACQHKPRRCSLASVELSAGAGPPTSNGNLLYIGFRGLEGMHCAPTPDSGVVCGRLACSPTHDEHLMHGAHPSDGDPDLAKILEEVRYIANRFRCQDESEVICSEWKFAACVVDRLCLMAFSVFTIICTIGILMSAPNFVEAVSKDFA
Summary of the method: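 Rats dosed sc with compound or vehicle, 3 per dose group; hippocampus taken 30 min later and homogenized in HEPES buffer pH 7.5. Homogenate incubated 2 h at 37 °C with 0.4 nM [125I]α-bungarotoxin. Nonspecific binding with 1 μM methyllycaconitine; filtration onto GF/B. Occupancy-versus-dose ED50 derived.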

[15] = biological target: Neuronal acetylcholine receptor; alpha4/beta2 (Rattus norvegicus, UniProt P09483+P12390); assay: Displacement of [3H]nicotine from alpha4beta2 nAChR in rat brain homogenate; format: tissue-based
Chain of Neuronal acetylcholine receptor; alpha4/beta2 (P09483 whole entry): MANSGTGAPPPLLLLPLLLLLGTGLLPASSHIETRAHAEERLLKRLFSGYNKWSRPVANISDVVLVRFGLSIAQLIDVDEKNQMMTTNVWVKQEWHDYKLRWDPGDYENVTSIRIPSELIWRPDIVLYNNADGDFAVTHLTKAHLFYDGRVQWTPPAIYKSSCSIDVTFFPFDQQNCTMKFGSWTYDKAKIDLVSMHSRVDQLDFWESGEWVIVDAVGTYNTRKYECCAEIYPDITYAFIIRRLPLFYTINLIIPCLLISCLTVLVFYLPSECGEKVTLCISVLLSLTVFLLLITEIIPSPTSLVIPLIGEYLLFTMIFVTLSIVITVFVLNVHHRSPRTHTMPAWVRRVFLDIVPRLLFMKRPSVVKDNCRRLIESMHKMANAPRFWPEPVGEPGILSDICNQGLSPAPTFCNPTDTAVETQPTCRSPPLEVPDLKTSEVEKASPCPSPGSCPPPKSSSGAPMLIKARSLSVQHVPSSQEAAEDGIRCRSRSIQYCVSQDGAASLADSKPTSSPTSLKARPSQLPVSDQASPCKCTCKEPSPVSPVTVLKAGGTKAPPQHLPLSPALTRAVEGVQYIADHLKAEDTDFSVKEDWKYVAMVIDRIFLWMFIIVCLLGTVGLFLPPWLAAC
Chain of Neuronal acetylcholine receptor; alpha4/beta2 (P12390 whole entry): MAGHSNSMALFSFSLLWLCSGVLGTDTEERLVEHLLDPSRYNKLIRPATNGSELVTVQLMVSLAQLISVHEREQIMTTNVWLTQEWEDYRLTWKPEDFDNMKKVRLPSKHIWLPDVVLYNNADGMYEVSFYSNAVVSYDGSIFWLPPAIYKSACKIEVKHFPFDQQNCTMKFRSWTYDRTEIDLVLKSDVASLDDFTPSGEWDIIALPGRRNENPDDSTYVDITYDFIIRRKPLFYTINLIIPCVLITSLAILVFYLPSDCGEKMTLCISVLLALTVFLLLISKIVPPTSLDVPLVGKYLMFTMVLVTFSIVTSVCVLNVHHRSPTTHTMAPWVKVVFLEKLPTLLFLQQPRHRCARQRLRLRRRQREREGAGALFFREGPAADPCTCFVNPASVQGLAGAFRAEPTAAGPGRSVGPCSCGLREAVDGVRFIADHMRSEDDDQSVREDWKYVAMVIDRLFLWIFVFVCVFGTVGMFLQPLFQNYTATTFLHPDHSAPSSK
Summary of the method: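 Rat brain homogenate membranes; [3H]nicotine used as radioligand. Ki taken as the average of a six-point dose-response curve run in triplicate.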

[16] = system: CHO; assay: Toxicity in CHO cells assessed as induction of DNA fragments by in vitro micronucleus assay; format: cell-based, Cricetulus griseus; details: chinese hamster
[17] = Ratio of drug level in brain to plasma of rat at 1 mg/kg, sc after 40 mins; details: brain and plasma
[18] = system: Rattus norvegicus; assay: Free plasma concentration in Sprague-Dawley rat auditory sensory gating deficit model at 0.3 mg/kg, sc after 40 mins; format: functional; details: route subcutaneous
Summary of the method: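 Rats given 0.3 mg/kg sc; free plasma concentration measured about 40 min after dosing.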

[19] = biological target: Neuronal acetylcholine receptor; alpha3/beta4 (Homo sapiens, UniProt P30926+P32297); assay: Displacement of [3H]epibatidine from alpha3beta4 nAChR expressed in IMR32 cells; format: cell-based, IMR-32
Chain of Neuronal acetylcholine receptor; alpha3/beta4 (P30926 whole entry): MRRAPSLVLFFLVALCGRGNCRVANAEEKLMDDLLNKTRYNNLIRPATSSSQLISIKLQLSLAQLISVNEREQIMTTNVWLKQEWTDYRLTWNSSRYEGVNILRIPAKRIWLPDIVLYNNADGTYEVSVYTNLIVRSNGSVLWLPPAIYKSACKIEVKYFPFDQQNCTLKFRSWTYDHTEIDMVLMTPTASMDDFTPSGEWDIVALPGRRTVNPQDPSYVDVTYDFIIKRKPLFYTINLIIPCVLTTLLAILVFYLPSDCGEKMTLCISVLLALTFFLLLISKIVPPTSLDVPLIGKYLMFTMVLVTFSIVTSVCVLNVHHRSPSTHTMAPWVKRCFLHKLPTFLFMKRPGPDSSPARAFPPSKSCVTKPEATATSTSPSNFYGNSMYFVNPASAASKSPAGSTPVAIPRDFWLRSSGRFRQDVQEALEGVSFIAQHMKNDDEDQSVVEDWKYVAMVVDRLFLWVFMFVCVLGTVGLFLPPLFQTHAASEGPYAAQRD
Chain of Neuronal acetylcholine receptor; alpha3/beta4 (P32297 whole entry): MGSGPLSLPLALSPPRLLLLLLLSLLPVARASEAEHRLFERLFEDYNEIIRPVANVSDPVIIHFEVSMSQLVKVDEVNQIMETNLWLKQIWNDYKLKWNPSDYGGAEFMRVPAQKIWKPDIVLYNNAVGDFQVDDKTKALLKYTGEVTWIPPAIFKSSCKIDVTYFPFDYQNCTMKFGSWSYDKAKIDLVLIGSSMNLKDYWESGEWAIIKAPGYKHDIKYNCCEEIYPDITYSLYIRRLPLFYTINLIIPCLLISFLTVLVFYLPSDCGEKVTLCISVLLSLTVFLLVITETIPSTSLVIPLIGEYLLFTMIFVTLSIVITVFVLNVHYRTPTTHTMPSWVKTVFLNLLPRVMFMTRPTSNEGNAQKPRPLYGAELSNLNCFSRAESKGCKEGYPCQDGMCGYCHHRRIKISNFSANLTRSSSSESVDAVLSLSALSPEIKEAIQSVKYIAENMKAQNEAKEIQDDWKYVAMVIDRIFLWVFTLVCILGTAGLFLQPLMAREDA
Summary of the method: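 Alpha3β4 binding in IMR32 cells with [3H]epibatidine radioligand. Six-point concentration-response curve run in triplicate and averaged.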

[20] = system: Rattus norvegicus; assay: Cognitive enhancement in Sprague-Dawley rat assessed as improvement of scopolamine-impaired performance at 0.32 mg/kg, sc administered 30 mins before scopolamine challenge by novel object recognition assay; format: functional, organism-based; set-up: dose 0.32 mg/kg; summary of the method: as §3
[21] = system: Rattus norvegicus; assay: Cognitive enhancement in sc dosed Sprague-Dawley rat assessed as reversal of amphetamine-induced auditory sensory gating deficits; format: functional; details: read-out: MED; summary of the method: as §2
[22] = system: Rattus norvegicus; assay: Cognitive enhancement in Sprague-Dawley rat assessed as reversal of amphetamine-induced auditory sensory gating deficit at 0.3 mg/kg, sc; format: functional, organism-based; set-up: dose 0.3 mg/kg; summary of the method: as §2
[23] = Half life in human liver microsomes; format: ADME, Microsome
Summary of the method: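 Stability in human liver microsomes.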

[24] = Aqueous solubility of the compound; format: physicochemical; details: buffer

Q: Which results are given for `Cc1ccc2oc(N3CCN4CCC3CC4)nc2n1`?
A: bioavailability [1]: 73%; Papp A→B at 2 µM [2]: 180 nm/s; logD [3]: 0.36; pKi [4]: 4.85; pEC50 [5]: 6.61; pKi [6]: 5.08; Activity [7]: Active; Activity [8]: Active; Activity [9]: Active; Activity [10]: Active; Efficacy [11]: 46%; pKi [12]: 5.28; Fu [13]: 0.78%; ED50 [14]: 0.34 mg/kg; pKi [15]: 5.87; Activity [16]: Non-toxic; Kp at 40 min [17]: 1.5; Cp(f) [18]: 326 nM; pKi [19]: 5.27; Activity [20]: Active; minimal effective dose [21]: 0.3 mg/kg; Activity [22]: Active; half-life [23]: > 2 h; solubility [24]: > 2.4 mg/mL
